# Measurements reported in ChEMBL document CHEMBL1152718, “Novel potent inhibitors of hepatitis C virus (HCV) NS3 protease with cyclic sulfonyl P3 cappings” (Bioorg Med Chem Lett, 2009).
# Active and inactive are the calls of the source. The calls are words filed in the database; no cut-off is given here.
# Experiments:
# Hepatitis C virus = test: Antiviral activity against HCV in human Huh7 cells by replicon-based ELISA; type: functional, Hepacivirus hominis; conditions: Huh-7
# In short: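 Replicon assay run only on compounds with good enzyme potency. The value is EC90, the concentration that inhibits 90% of replicon replication.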
# [1] = (§1) AUC in rat at 3 mg/kg, po; type: ADME, organism-based, Plasma; set-up: dose 3 mg/kg, route oral; conditions: plasma
# [2] = Inhibition of HCV isolate BK NS4A-tethered single chain NS3 serine protease; set-up: species or system Hepatitis C virus (isolate BK)
# In short: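 Continuous (kinetic) assay using the NS4A-tethered single-chain NS3 serine protease. The result is reported as K_i*, an equilibrium constant covering the reversible covalent ketone–serine adduct plus other inhibitor–enzyme contacts.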
# [3] = Selectivity for HCV isolate BK NS4A-tethered single chain NS3 serine protease over human neutrophil elastase
# Rattus norvegicus = test: as §1; type: ADME, organism-based, Plasma; set-up: dose 3 mg/kg, route oral; conditions: in vivo
# [4] = Bioavailability in dog; type: ADME, organism-based, Canis lupus familiaris; conditions: in vivo
# [5] = Bioavailability in monkey; type: ADME, organism-based, Macaca mulatta; conditions: rhesus monkey, in vivo
SMILES,EC90 (Hepatitis C virus),AUC [1],Ki [2],Selectivity ratio [3],Activity (Hepatitis C virus; Hepacivirus hominis),Activity (Rattus norvegicus),bioavailability [4],bioavailability [5],EC90 (Hepatitis C virus; Hepacivirus hominis)
C=CCNC(=O)C(=O)C(CCCC)NC(=O)[C@@H]1[C@@H]2[C@H](CN1C(=O)[C@@H](NC(=O)N[C@H](CN1Cc3ccccc3S1(=O)=O)C(C)(C)C)C(C)(C)C)C2(C)C (some centres not stated),80 nM,1.43 µM·h,5 nM,6100,–,–,–,–,–
C=CCNC(=O)C(=O)C(CCC)NC(=O)[C@@H]1[C@@H]2[C@H](CN1C(=O)[C@@H](NC(=O)N[C@H](CN1Cc3sccc3S1(=O)=O)C(C)(C)C)C1CCCCC1)C2(C)C (some centres not stated),100 nM,–,14 nM,10,–,–,–,–,–
C=CCNC(=O)C(=O)C(CCC)NC(=O)[C@@H]1[C@@H]2[C@H](CN1C(=O)[C@@H](NC(=O)N[C@H](CN1CCCCS1(=O)=O)C(C)(C)C)C(C)(C)C)C2(C)C (some centres not stated),200 nM,0.67 µM·h,6 nM,650,–,–,–,–,–
C=CCNC(=O)C(=O)C(CC1CCC1)NC(=O)[C@@H]1[C@@H]2[C@H](CN1C(=O)[C@@H](NC(=O)N[C@H](CN1Cc3ccccc3S1(=O)=O)C(C)(C)C)C(C)(C)C)C2(C)C (some centres not stated),–,–,30 nM,1500,inactive,Not Active,–,–,–
CC(C)(C)NC(=O)N[C@H](C(=O)N1C[C@H]2[C@@H]([C@H]1C(=O)NC(CC1CCC1)C(=O)C(N)=O)C2(C)C)C(C)(C)C (some centres not stated) [BOCEPREVIR],350 nM,–,14 nM,–,–,–,34%,4%,–
C=CCNC(=O)C(=O)C(CCC)NC(=O)[C@@H]1[C@@H]2[C@H](CN1C(=O)[C@@H](NC(=O)NC1(CN3Cc4sccc4S3(=O)=O)CCCCC1)C(C)(C)C)C2(C)C (some centres not stated),400 nM,–,41 nM,130,–,–,–,–,–
C=CCNC(=O)C(=O)C(CCC)NC(=O)[C@@H]1[C@@H]2[C@H](CN1C(=O)[C@@H](NC(=O)N[C@H](CN1CCCCS1(=O)=O)C1CCCCC1)C(C)(C)C)C2(C)C (some centres not stated),250 nM,0.18 µM·h,30 nM,50,–,–,–,–,–
C=CCNC(=O)C(=O)C(CC1CC1)NC(=O)[C@@H]1[C@@H]2[C@H](CN1C(=O)[C@@H](NC(=O)N[C@H](CN1Cc3ccccc3S1(=O)=O)C(C)(C)C)C(C)(C)C)C2(C)C (some centres not stated),150 nM,0.705 µM·h,7 nM,1600,–,–,–,–,–
C=CCNC(=O)C(=O)C(CCC)NC(=O)[C@@H]1[C@@H]2[C@H](CN1C(=O)[C@@H](NC(=O)N[C@H](CN1CCCNS1(=O)=O)C(C)(C)C)C(C)(C)C)C2(C)C (some centres not stated),350 nM,–,59 nM,80,–,–,–,–,–
C=CCNC(=O)C(=O)C(CCC)NC(=O)[C@@H]1[C@@H]2[C@H](CN1C(=O)[C@@H](NC(=O)N[C@H](CN1Cc3sccc3S1(=O)=O)C(C)(C)C)C(C)(C)C)C2(C)C (some centres not stated),150 nM,0.43 µM·h,10 nM,150,–,–,–,–,–
C=CCNC(=O)C(=O)C(CCC)NC(=O)[C@@H]1[C@@H]2[C@H](CN1C(=O)[C@@H](NC(=O)N[C@H](CN1Cc3ccccc3S1(=O)=O)C(C)(C)C)C1(C)CCCCC1)C2(C)C (some centres not stated),150 nM,–,5 nM,50,–,–,–,–,–
C=CCNC(=O)C(=O)C(CCC)NC(=O)[C@@H]1[C@@H]2[C@H](CN1C(=O)[C@@H](NC(=O)N[C@H](CN1Cc3ccccc3S1(=O)=O)C(C)(C)C)C(C)(C)C)C2(C)C (some centres not stated),–,0.373 µM·h,3 nM,650,–,–,–,–,–
C=CCNC(=O)C(=O)C(CCC)NC(=O)[C@@H]1[C@@H]2[C@H](CN1C(=O)[C@@H](NC(=O)N[C@H](CN1CCCS1(=O)=O)C(C)(C)C)C(C)(C)C)C2(C)C (some centres not stated),200 nM,0.09 µM·h,11 nM,230,–,–,–,–,–
C=CCNC(=O)C(=O)C(CCC)NC(=O)[C@@H]1[C@@H]2[C@H](CN1C(=O)[C@@H](NC(=O)N[C@H](CN1Cc3ccccc3S1(=O)=O)C1CCCCC1)C(C)(C)C)C2(C)C (some centres not stated),–,–,18 nM,55,–,–,–,–,inactive
C#CCCC(NC(=O)[C@@H]1[C@@H]2[C@H](CN1C(=O)[C@@H](NC(=O)N[C@H](CN1Cc3ccccc3S1(=O)=O)C(C)(C)C)C(C)(C)C)C2(C)C)C(=O)C(=O)NCC=C (some centres not stated),250 nM,–,0.9 nM,380,–,Not Active,–,–,–
C=CCNC(=O)C(=O)C(CCC)NC(=O)[C@@H]1[C@@H]2[C@H](CN1C(=O)[C@@H](NC(=O)N[C@H](CN1Cc3ccccc3S1(=O)=O)C(C)(C)C)C1CCCCC1)C2(C)C (some centres not stated),150 nM,–,7 nM,19,–,–,–,–,–
C=CCNC(=O)C(=O)C(CCC)NC(=O)[C@@H]1[C@@H]2[C@H](CN1C(=O)[C@@H](NC(=O)N[C@H](CN1Cc3sccc3S1(=O)=O)C(C)(C)C)C1(C)CCCCC1)C2(C)C (some centres not stated),100 nM,–,3 nM,68,–,–,–,–,–
C=CCNC(=O)C(=O)C(CCC)NC(=O)[C@@H]1[C@@H]2[C@H](CN1C(=O)[C@@H](NC(=O)N[C@H](CN1C(=O)c3ccccc3S1(=O)=O)C(C)(C)C)C(C)(C)C)C2(C)C (some centres not stated),230 nM,–,15 nM,310,–,–,–,–,–
C=CCNC(=O)C(=O)C(CCC)NC(=O)[C@@H]1[C@@H]2[C@H](CN1C(=O)[C@@H](NC(=O)N[C@H](CN1CCCN(C)S1(=O)=O)C(C)(C)C)C(C)(C)C)C2(C)C (some centres not stated),150 nM,0.2 µM·h,14 nM,490,–,–,–,–,–
